Six compounds from PMC7392372 (Bioorganic & medicinal chemistry letters, 2018) can be followed below.

The target of one data set is BRD4 (BD1,2) (Homo sapiens, UniProt O60885). In words: BROMOScan competitive binding affinity, BRD4. As to conditions: for fold improvement in Kd values: relative to smaller 2-substitutions (13, 14); for fold decrease of potency in binding affinity (Kd): relative to 17.
Data set [1] can be described thus: Pharmacokinetics in CD-1 mice. Format: in vivo. The settings on record: po 10 mg/kg, n=3. In a few lines:
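CD-1 mice received a single 10 mg/kg oral dose, n = 3. AUC0−∞ (h·ng/mL) was reported together with t1/2, Cmax, Vss, CLp and F%. For oral bioavailability, an intravenous arm dosed at 2 mg/kg was also run.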

As to `Cc1noc(C)c1-c1ccc2nc(N(C)CCN(C)C)nc(NCc3cccc(Cl)c3)c2c1` [compound 15], the “fold improvement in Kd values” at BRD4 (BD1,2) is on record as ~ 20 fold.
Regarding `Cc1noc(C)c1-c1ccc2nc(N3CCN(C)CC3)nc(NCc3cccc(Cl)c3)c2c1` [compound 16], the “fold improvement in Kd values” on BRD4 (BD1,2) was ~ 20 fold.
With `Cc1noc(C)c1-c1ccc2c(NCc3cccc(Cl)c3)nc(N3CCN(CCN(C)C)CC3)nc2c1` [compound 40], the “fold decrease of potency in binding affinity (Kd)” value (shortened to “fold decrease of potency”) on BRD4 (BD1,2) is recorded as ~ 12 fold.
Regarding `CN(C)CCN1CCN(c2nc(NCc3cccc(Cl)c3)c3cc(-c4ccc(=O)n(C)c4)ccc3n2)CC1` [compound 48], the “AUC0−∞” value in data set [1] was “no exposure”.
For `Cc1noc(C)c1-c1ccc2nc(N3CCN(CCN(C)C)CC3)nc(NCc3ccc(Cl)cc3)c2c1` [compound 51], the “fold decrease of potency” value at BRD4 (BD1,2) is listed as ~ 9 fold.
Regarding `Cc1noc(C)c1-c1ccc2nc(N3CCN(CCN(C)C)CC3)nc(N(C)Cc3cccc(Cl)c3)c2c1` [compound 57], the “fold decrease of potency” value on BRD4 (BD1,2) is 2–3 fold.
